This is a sample that favours compounds with a hit; in the whole collection about 3.3% have one here.
5HT1a antag = 5-HT1a (human) receptor antagonism; P08908; CHO 5-HT1a Ga15 NFAT-bla reporter, antagonist mode; inhibition, % at 10 µM; actives 0.68% (n = 62,000);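 active means inhibition above the mean of all tested compounds plus 3 SD, cut at about 43% in these data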;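 further: receptor stimulated by 5-CT agonist at 100 nM near EC80; beta-lactamase reporter measured by ratiometric fluorescence of a cleavable substrate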
Target sequence (P08908 whole entry, looked up): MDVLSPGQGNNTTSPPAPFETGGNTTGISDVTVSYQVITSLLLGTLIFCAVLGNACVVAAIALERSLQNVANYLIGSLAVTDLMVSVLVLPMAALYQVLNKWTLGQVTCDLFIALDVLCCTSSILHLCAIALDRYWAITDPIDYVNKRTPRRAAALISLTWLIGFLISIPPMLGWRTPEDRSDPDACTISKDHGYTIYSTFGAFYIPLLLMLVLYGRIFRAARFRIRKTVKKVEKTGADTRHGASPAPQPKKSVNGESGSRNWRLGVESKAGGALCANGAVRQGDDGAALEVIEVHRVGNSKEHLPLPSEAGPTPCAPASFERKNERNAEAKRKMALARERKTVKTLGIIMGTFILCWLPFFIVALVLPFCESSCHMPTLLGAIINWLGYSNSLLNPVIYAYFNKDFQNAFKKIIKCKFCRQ
HTR1A agonist = agonists of human 5-HT1a serotonin receptor. CHO 5-HT1a Ga15 NFAT-bla reporter, FRET ratio; 0% basal, 100% maximal reference agonist. activation, % at 10 µM. actives 0.56% (n = 65,000). AID 567;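 active means activation above the screen-wide mean activation plus 3 SD, cut at about 19% in these data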;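 further: 0% = DMSO wells and 100% = 5-CT at EC100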
HTR1E antagonist = 5-HT1E (human) receptor antagonism; AID 571; CHO 5-HT1E Ga15 NFAT-bla reporter, FRET, antagonist; P28566; actives 0.99% (n = 65,000); inhibition, % at 6 µM;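 active means inhibition above a set limit, the mean inhibition across every tested compound plus 3 SD, cut at about 29% in these data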;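 further: signal is the 460 over 535 nm emission ratio of beta-lactamase substrate; 0% = agonist plus DMSO wells and 100% = wells without agonist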
HEK293 NFkB inh = lowers PMA/ionomycin-induced NF-kB signal in HEK293 cells; HEK-293 NF-kB luciferase reporter, luminescence; inhibition, % at 3 µM; actives 0.21% (n = 62,000); AID 465;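 active means inhibition above the mean of all tested compounds plus 3 SD, cut at about 40% in these data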;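 further: 0% = stimulated DMSO wells and 100% = 10 µM reference inhibitor 5653914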
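Signal: luciferase luminescence; Material: HEK-293 cells with stable firefly luciferase reporter driven by four HIV NF-kB elements; Probe or stimulus: PMA with ionomycin; Replication: tested once; Times: 1 h compound pretreatment, then 16 h stimulation at 37 °C, 5% CO2; Benchmarks: DMSO and 10 µM reference inhibitor; Evaluation: per-plate % inhibition versus controls.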
Jurkat tox 60K = cytotoxic compounds reducing Jurkat cell viability; Jurkat E6.1 viability, ATP luminescence, 48 h; inhibition, % at 4 µM; actives 1.2% (n = 56,000);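 active means inhibition above the mean inhibition of all tested compounds plus 3 SD, cut at about 28% in these data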
HTR1E agonist = activates the human 5-HT1E serotonin receptor. activation, % at 6 µM. AID 574. actives 0.69% (n = 65,000). P28566. CHO 5-HT1E Ga15 NFAT-bla reporter, FRET; 0% DMSO wells, 100% control agonist wells;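 active means activation above a set limit, the screen-wide mean activation plus 3 SD, cut at about 8.5% in these data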;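 further: 100% = positive control agonist at 1 µM giving full maximal response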
* = called active by the depositor; nt = not tested or not shown.

SMILES | 5HT1a antag | HTR1A agonist | HTR1E antagonist | HEK293 NFkB inh | Jurkat tox 60K | HTR1E agonist
CCOc1ccc(Nc2cc(C)nc(-n3nc(C)cc3C)n2)cc1 | 52.3* | -4.1 | 79.6* | 19.4 | 99.2* | 0.6
Oc1ccc(-c2nc(-c3ccc(O)c(O)c3)cs2)cc1 | 31.3 | -1.9 | 19.5 | 18.0 | 96.8* | 0.5
CCn1c(=O)c2cc(C(=O)N3CCN(C(=O)c4ccco4)CC3)sc2c2ccccc21 | -6.1 | 0.4 | 13.8 | 9.6 | 3.7 | 1.6
Clc1cccc(N2CCN(CCNc3nc4ccccc4n4cnnc34)CC2)c1 | 17.4 | 6.0 | 5.7 | 9.2 | -2.6 | 8.9*
Cc1cc(C2C(=O)CC(=O)CC2c2ccccc2)on1 (configuration not stated) | 6.6 | -1.1 | 6.0 | 5.4 | -12.3 | 12.2*
OC(COc1ccccc1Cl)CN1CCN(CC(O)COc2ccccc2Cl)CC1 (configuration not stated) | 58.2* | 5.3 | 8.2 | 15.3 | -3.6 | 0.3
CCCN1CCC(N2CCN(c3ccccc3OC)CC2)CC1 | 63.3* | -0.5 | 1.3 | 5.1 | -6.3 | -0.4
COc1ccc(C2CC(O)(C(C)(C)O)NO2)cc1 (configuration not stated) | -1.6 | -3.3 | 1.8 | -6.6 | -9.3 | -1.3
O=C(CN(Cc1cccs1)C(=O)CNC(=O)c1ccco1)NC1CCCCC1 | -9.4 | -2.2 | 2.9 | 4.6 | 10.2 | -0.2
Cc1nc(Nc2nc(=O)c3ccccc3n2C)nc2c(C)cccc12 | 10.7 | -1.8 | -0.8 | -4.6 | -2.5 | -0.5
CC1CC(C)(C)Nc2ccc(OC(=O)c3ccco3)cc21 (configuration not stated) | 50.7* | -4.4 | 40.1* | 57.9* | 9.0 | 1.3
O=S(=O)(Nc1cccc2ncccc12)c1cccs1 | 84.0* | -7.1 | 78.7* | 11.4 | 76.5* | 0.7
COCCN1C(=O)C(=O)/C(=C(/O)c2cccc(S(=O)(=O)N(C)C)c2)C12C(=O)N(C)c1ccccc12 (configuration not stated) | 6.6 | -4.9 | 5.9 | 22.9 | 9.2 | -1.3
Cc1cccc(NC(=O)C2CCN(c3nc(C)cc(C)n3)CC2)c1 | -0.8 | -3.2 | -7.6 | 9.2 | -0.6 | 0.0
CN(C)c1ccc(NC(=O)Cn2cc3c(n2)CCCC3)cc1 | 13.4 | -0.6 | 10.3 | 12.5 | 1.3 | 0.2
Cc1cc(C)c2nc(N3CCN(C)CC3)c(C#N)cc2c1 | -12.5 | 0.9 | -3.5 | -15.1 | 2.4 | 2.1
O=C(c1cccn2c(=O)c3ccc(Cl)cc3nc12)N1CCN(Cc2ccc3c(c2)OCO3)CC1 | 8.0 | 1.1 | -11.5 | 13.2 | nt | 0.9
c1ccc(Cn2nnc3c(N4CCCC4)ncnc32)cc1 | -5.2 | 0.7 | 21.2 | 6.9 | -3.5 | 1.0
FC(F)(F)c1cc(-c2ccco2)nc(NCc2ccco2)n1 | 21.5 | 2.4 | 12.5 | 18.3 | nt | -0.9
CCOC(=O)N1CCN(C2=Nc3cccc4cccc2c34)CC1 | -22.7 | 70.7* | 2.8 | -0.9 | -1.8 | 1.2
COc1ccccc1C(=O)N1CCN(c2cccc(C(F)(F)F)c2)CC1 | 7.8 | -1.7 | 4.5 | 12.5 | 81.5* | 0.6
O=C(Nc1ccc(NC(=O)c2ccco2)nc1)c1ccccn1 | 5.4 | -2.5 | -2.4 | -21.4 | nt | 34.4*
CC12CCC(C(=O)N3CCc4ccccc43)(CC1=O)C2(C)C (configuration not stated) | 9.0 | -1.4 | 8.4 | 1.7 | 5.0 | -0.6
Cc1ncoc1C(=O)Nc1ccc(Oc2ccccc2)cc1 | -6.7 | -1.3 | -2.0 | -0.2 | 1.3 | -0.2
O=S(=O)(C/C(=C/CO)S(=O)(=O)c1ccccc1)c1ccccc1 | 92.1* | -0.5 | 105.6* | 18.0 | 98.1* | 0.1
SMILES | 5HT1a antag | HTR1A agonist | HTR1E antagonist | HEK293 NFkB inh | Jurkat tox 60K | HTR1E agonist
CCOC(=O)c1c(C)[nH]c(C(=O)COC(=O)c2cnc(C)cn2)c1C | 15.8 | -0.7 | -0.3 | -3.4 | 1.6 | 0.1
COC(=O)c1ccc(COC(=O)c2ccc(-n3cnnn3)cc2)o1 | 14.0 | -0.8 | 25.2 | 8.9 | 0.8 | -0.5
O=S(=O)(c1ccccc1)N1CCN(C2CCCCCCC2)CC1 | 6.9 | 0.7 | -1.0 | 15.7 | 1.3 | 32.8*
CSc1ccc(/C=N/n2nnnc2N)cc1 | -19.4 | -1.5 | -4.2 | 8.6 | 3.8 | -0.4
CCN1CC=C2C(C1)C(c1ccc(Cl)s1)C(C#N)=C(N)C2(C#N)C#N (configuration not stated) | -8.0 | -0.6 | -1.7 | -5.7 | 2.8 | 0.3
CN(CCCC(=O)Nc1ccncc1)S(=O)(=O)c1ccc(Cl)cc1 | 1.8 | -1.2 | 3.0 | 7.4 | 44.8* | -0.9
Cc1cccc(-c2nc(CS(=O)CC(=O)NC3CCCC3)c(C)o2)c1 (configuration not stated) | -3.4 | 36.8* | 13.2 | 6.7 | -2.0 | -0.1
CCn1c(-c2ccc(N(C)C)cc2)nc2ccccc21 | 8.6 | -4.5 | -7.6 | -37.3 | 49.5* | 0.5
Cc1nc(C)c(-c2csc(NCc3ccco3)n2)s1 | 15.6 | -2.6 | 3.2 | 8.1 | -0.8 | 0.3
CCOC(=O)c1c(NC(=O)CSc2n[nH]c(-c3ccco3)n2)sc(C)c1C | 22.5 | 1.5 | 43.6* | 7.4 | 7.2 | -0.5
CCCCP(=O)(CCCC)c1ccccc1C(=O)O | 7.4 | 252.4* | 4.2 | 3.4 | -3.2 | -1.2
COc1cccc2cc(C(=O)NCC3CCCO3)c(=O)oc12 (configuration not stated) | -2.0 | 0.6 | -1.4 | 7.9 | nt | -0.5
O=C(NCc1ccccn1)C(C(=O)c1ccc(F)cc1)n1ccccc1=O (configuration not stated) | 7.0 | -2.7 | -2.9 | 0.7 | 2.7 | 0.4
O=C1CC(Sc2nnnn2C2CCCCC2)C(=O)N1c1ccccc1 (configuration not stated) | 44.5* | -1.8 | 23.0 | 11.9 | -5.1 | 0.2
O=C(Nc1nnc(-c2ccc3c(c2)CCCC3)o1)C1COc2ccccc2O1 (configuration not stated) | 10.0 | -0.8 | -2.4 | 8.7 | 3.6 | 0.8
COc1ccccc1Oc1cc(C#N)c(C#N)cc1-n1nnc2ccccc21 | 49.1* | -0.3 | 6.8 | 20.6 | 6.9 | -0.9
COc1nc(NCCC2=CCCCC2)nc(OC)n1 | -13.8 | 50.6* | 2.7 | 8.9 | -1.6 | 0.1
Cc1ccc2[nH]c(=O)c(CN(Cc3cccnc3)Cc3nnnn3CCN3CCOCC3)cc2c1 | -5.3 | -3.0 | 7.8 | 5.2 | 3.9 | -1.3
Cc1n[nH]c(C)c1S(=O)(=O)N(CC(=O)NC1CCCC1)c1ccc(C(C)C)cc1 | 26.4 | -1.6 | -3.6 | 4.9 | 3.6 | 0.1
Cc1nnc(Sc2nc(Sc3nnc(C)s3)nc(N3CCN(C)CC3)n2)s1 | 77.6* | 4.1 | 68.2* | 38.8 | 100.8* | -0.7
Cc1ccc2oc(=O)n(CCOc3ccccc3Cl)c2c1 | 24.5 | -0.1 | 32.1* | 6.7 | 6.6 | -1.8
O=C1CCCN1c1ccc(S(=O)(=O)Nc2ccc3c(c2)OCCO3)cc1 | 9.1 | -4.2 | 9.5 | 29.0 | 82.0* | 0.2
Cc1ccc(-n2ncc3c(=O)[nH]c(SC(C)C)nc32)cc1 | -4.7 | 1.6 | 27.1 | 14.8 | 4.2 | 0.6
COCc1nnc(NS(=O)(=O)c2ccc(Br)cc2)s1 | -13.9 | -0.8 | -4.5 | 16.9 | 0.0 | -0.1
